Screens (PubChem BioAssay)
Rev-RRE block: inhibitors of HIV-1 Rev-RRE RNA interaction. P05866. Rev peptide-RRE RNA binding, FRET. inhibition, % at 8 µM. 97,000 tested, 0.79% active. AID 704;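 active means inhibition above the screen-wide mean plus 3 SD, cut at about 35% in these data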;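 further: 0% = median DMSO wells and 100% = median Neomycin B control wells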
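System: Cy5-labelled duplex RRE RNA binding fluorescein-labelled HIV Rev peptide; Signal: fluorescein-to-Cy5 FRET, 480 nm excitation; Also added: labelled Rev peptide; Compound: one concentration, 8 µM nominal; Buffer or medium: HEPES pH 7.5 salt buffer with EDTA; Read-out: % inhibition of FRET ratio versus controls; Schedule: 5 min preincubation and 15 min binding, 25 °C.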
Plk1 PBD FP: Plk1 (human) PBD binding inhibition; Plk1 PBD phosphopeptide binding, fluorescence polarization; inhibition, %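 (tested at about 20 µM)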; 97,000 tested, 0.13% active; AID 693; in the data active means inhibition above about 34%, passing the limit was not always enough
PLK1 kinase inh: inhibitors of human PLK1 kinase | P53350 | recombinant PLK1 kinase, TR-FRET peptide phosphorylation | inhibition, % at 10 µM | 97,000 tested, 0.53% active;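 active means inhibition of 50% or more in the single-concentration screen; inactive means inhibition below 50%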;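 further: 0% = DMSO max control and 100% = H-89 dihydrochloride min control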
LYP act: LYP (human) phosphatase activation. 96,000 tested, 0.11% active. activation, % at 2 µM. recombinant LYP, DiFMUP fluorescence; 0 = plate median, 100 = signal doubled. Q9Y2R2. AID 697;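 active means activation at 2 µM above a set limit, the mean plus 5 SD, cut at about 37% in these data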
Target sequence (Q9Y2R2 whole entry, looked up): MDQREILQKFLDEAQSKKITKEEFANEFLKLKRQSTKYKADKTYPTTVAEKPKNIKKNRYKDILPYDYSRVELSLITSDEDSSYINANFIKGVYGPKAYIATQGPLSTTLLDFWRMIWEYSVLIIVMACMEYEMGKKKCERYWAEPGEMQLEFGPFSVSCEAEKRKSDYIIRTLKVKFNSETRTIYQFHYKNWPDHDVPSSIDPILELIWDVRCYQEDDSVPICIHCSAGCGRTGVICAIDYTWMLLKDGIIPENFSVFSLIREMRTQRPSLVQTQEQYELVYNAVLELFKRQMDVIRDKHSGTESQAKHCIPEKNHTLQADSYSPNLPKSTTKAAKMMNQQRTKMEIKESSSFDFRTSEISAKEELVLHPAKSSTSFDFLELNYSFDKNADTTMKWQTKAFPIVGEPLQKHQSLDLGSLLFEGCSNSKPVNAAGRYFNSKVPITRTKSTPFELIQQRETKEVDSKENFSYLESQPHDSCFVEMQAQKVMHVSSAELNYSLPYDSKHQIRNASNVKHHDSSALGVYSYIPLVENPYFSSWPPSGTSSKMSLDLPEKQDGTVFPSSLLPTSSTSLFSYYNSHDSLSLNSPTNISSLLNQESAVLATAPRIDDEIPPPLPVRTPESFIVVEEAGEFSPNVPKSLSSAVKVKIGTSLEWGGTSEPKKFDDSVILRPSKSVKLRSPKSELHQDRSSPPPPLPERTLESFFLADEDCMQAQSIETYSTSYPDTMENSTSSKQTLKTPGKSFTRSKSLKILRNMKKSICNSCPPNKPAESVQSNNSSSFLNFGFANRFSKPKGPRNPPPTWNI
EphB4 ephrin blk: EphB4-ephrin-B2 interaction antagonism; P54760; EphB4 LBD / TNYL-RAW-Alexa532 peptide, fluorescence polarization; inhibition, % at 7 µM; 97,000 tested, 0.15% active; AID 720;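 active means inhibition above the screen-wide mean inhibition plus 3 SD, cut at about 15% in these data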;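 further: 0% = DMSO wells and 100% = excess unlabeled TNYL-RAW peptide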
PTPN22 inh 2: LYP (human) phosphatase inhibition; recombinant LYP catalytic domain, DiFMUP fluorescence; inhibition, % at 2 µM; 96,000 tested, 0.21% active; Q9Y2R2;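 active means inhibition at 2 µM at or above a set limit, the screen mean plus 3 SD, cut at about 24% in these data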;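 further: 0% = DMSO with enzyme and 100% = enzyme fully blocked by orthovanadate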
Active calls of the source: *; x = not tested or not shown; [ ] = dose if it differs, or a comment. The list is not random: actives were taken first. Their share in the collection is about 2%.

SMILES	Rev-RRE block	Plk1 PBD FP	PLK1 kinase inh	LYP act	EphB4 ephrin blk	PTPN22 inh 2
O=c1/c(=C\c2ccc(O)cc2)sc2n1C(c1ccccc1)C(c1ccccc1)=NN=2 (stereo not given)	41*	-97	-6	-9	0	11
Nn1c(N2CCCCC2)nc2ccccc21	7	-1	-8	-1	5	0
COc1cccc(C2=CC(c3ccccc3)n3ncnc3N2)c1 (stereo not given)	42*	-5	-5	18	-1	-21
CCNC(=O)COc1cc(C)c(Cl)c(C)c1	3	11	-8	-25	1	25*
CC1=Nc2ccccc2/C1=C\c1nc(-c2ccc(F)cc2)oc1O	52*	-37	-12	-3	15*	2
O=C(Nc1ccc(Cl)cc1Cl)c1cccc(N2C(=O)C=CC2=O)c1	x	x	-4	x	x	x
O=C(O)CCCNc1cc(N2CCC3(CC2)OCCO3)c2noc3c2c1C(=O)c1ccccc1-3	122*[fluorescence artefact?]	7	36	3	2	-5
O=C(NC1CCN(C(=S)NCc2ccco2)CC1)NC12CC3CC(CC(C3)C1)C2	-2	24	-3	5	3	-1
CCn1c(CSc2nc3ccccc3s2)nnc1SCC(=O)c1ccc(Cl)cc1	0	3	-2	-3	6	1
CCCCn1c(=NC(=O)c2cccnc2)c(C#N)cc2c(=O)n3cccc(C)c3nc21	49*	-3	-20	17	0	-18
CCOC(=O)C1=C(CSc2nc(-c3ccccc3)ccc2C#N)OC(N)=C(C#N)C1c1cccnc1 (stereo not given)	37*	-31	-10	27	5	-28
COc1ccc(C2C=C(c3ccccc3)Nc3nnnn32)cc1 (stereo not given)	14	21	-9	-2	-5	-1
O=[N+]([O-])c1ccc(N2N=C(c3ccco3)CC2c2ccccc2)cc1 (stereo not given)	76*[fluorescence artefact?]	-19	-11	4	-3	1
Cc1nn(-c2ccccc2)c(C)c1/C=N/NC(=O)c1cc(C23CC4CC(CC(C4)C2)C3)[nH]n1	0	10	-7	-34	-1	38*
Cc1ccc(NC(=O)COc2ccc(/C=N/NC(=O)CSCc3ccccc3)cc2)cc1	7	11	-8	-15	0	18
CN1CCc2c(sc3c2C(=O)NC(c2cccs2)N3)C1 (stereo not given)	67*	-7	10	-4	1	1
N#Cc1c(NC(=S)NC(=O)Cc2cccs2)sc2c1CCCCC2	7	40	-6	-10	-1	15
Cc1ccc(S(=O)(=O)CCSc2nc(C)cc(C(F)(F)F)c2C#N)cc1	64*	8	-12	-7	-3	6
CCNc1nc2[nH]c(=O)c3c(c2s1)OC(N)=C(C#N)C3c1ccc(C)cc1 (stereo not given)	86*[fluorescence artefact?]	-19	-18	-3	0	7
CCCCOc1ccc(CNC(=S)N/N=C/c2ccc(OC)c(OC)c2)cc1	6	-12	-2	-7	3	9
Brc1ccc2nc(CSc3ncn[nH]3)cn2c1	6	-17	-12	-84	2	83*
CC(C)(C)NC(=O)CC(c1ccccc1)c1ccccc1O (stereo not given)	8	-3	-15	1	-1	2
O=C(CCSc1ccc(Cl)c(Cl)c1)NC12CC3CC(CC(C3)C1)C2	10	-22	-11	-5	-2	4
N#CC12C(N)=NC3(OCCO3)C1(C#N)C1=C(CCC1)NC2c1ccccc1 (stereo not given)	11	17	-8	-2	-9	1
CCN(CC)c1ccc(/C=C(/C#N)c2nc3ccc(C)cc3[nH]2)c(OC(C)C)c1	138*[fluorescence artefact?]	-192	-67	-6	-1	10
SMILES	Rev-RRE block	Plk1 PBD FP	PLK1 kinase inh	LYP act	EphB4 ephrin blk	PTPN22 inh 2
Cc1cc(Cl)c(S(=O)(=O)N2CCN(c3ccc(F)cc3)CC2)cc1OCC(=O)NC1CCCCC1	-1	-32	-6	-1	-1	4
C=CCNC(=S)NNC(=O)c1cccn(Cc2cccc(Cl)c2)c1=O	-1	-4	-7	-55	-6	56*
CC(C)(C)c1cc(NCCCn2ccnc2)n2ncc(-c3ccc(Cl)cc3)c2n1	5	14	-14	-36	9	38*
CCOC(=O)CSc1nc(N2CCOCC2)c2c(c1C#N)CC(C)(C)N(C)C2	1	-7	0	13	-6	-16
CCOc1ccc(C2C=C(c3ccccc3)Nc3ncnn32)cc1 (stereo not given)	40*	-18	-7	6	-1	-9
Cc1ccc(NC(=O)C2CCCN2S(=O)(=O)c2ccc3c(c2)CCC(=O)N3)cc1Cl (stereo not given)	7	-22	67*	x	-2	x
O=C(NCCN1CCN(c2ccccc2)CC1)C1CCN(S(=O)(=O)N2CCOCC2)CC1	0	-9	56*	-6	-1	5
CCNc1ccc(Br)cc(C(=O)/C=C/c2c(Cl)cccc2Cl)c1=O	89*[fluorescence artefact?]	-14	-5	-14	1	11
C=CCNC(=O)c1ccccc1Cl	8	-4	-8	-6	0	5
C/C(=C1/SC(N2CCOCC2)=NC1=O)c1ccc(Br)cc1	-2	-7	-3	3	2	-5
CCCCCCOC(=O)C(C#N)c1nc2ccccc2nc1N1CCN(C)CC1 (stereo not given)	24	-6	1	-7	17*	7
CC12CN3CC(C)(CN(C1)C3c1ccc(Cl)cc1Cl)C2O (stereo not given)	1	11	-5	2	-2	0
CCc1cc[n+](-c2nc([O-])sc2C=O)cc1	46*	-13	-5	3	0	1
COc1ccc(-c2nc(CSCC(=O)NCCC3=CCCCC3)c(C)o2)cc1OC	3	13	-13	6	3	-3
COc1ccc2ccccc2c1C(O)c1nccn1C (stereo not given)	135*[fluorescence artefact?]	20	12	4	8	-5
COC(=O)c1ccc(NC(=O)CN2C(=O)CNC2=O)cc1	2	-18	-19	1	0	-3
COC(=O)c1cc(C#N)c(NCc2ccccc2)nc1C	3	-22	-5	-5	-4	7
COC(=O)c1ccc(/C=C(\C#N)c2nc3ccccc3s2)cc1	31	-1	-14	-6	2	9
CC(C)(C)C1CCC2(CC1)SCC(=O)N2c1ccccc1 (stereo not given)	7	-2	-5	-11	16*	9
O=C(NCc1ccco1)C1(c2ccc(Br)cc2)CCCC1	10	-6	17	6	0	-3
Clc1ccc(Oc2ncnc3oc(-c4ccccc4)cc23)cc1	13	-7	-39	-4	4	8
Cc1ccc(C2CC(=O)NC(SCC(=O)Nc3nccs3)=C2C#N)cc1 (stereo not given)	2	21	5	4	-5	-7
C=CCn1c(=O)/c(=C/c2ccc(O)cc2)s/c1=C(/C#N)c1nnc2n1CCCCC2	73*	-171	-13	-10	-5	7
CN(Cc1ccccc1)c1oc(COc2ccccc2F)nc1C#N	19	-13	69*	x	4	x
